Results on one compound are retold here after ChEMBL document CHEMBL4376814, “Novel cyclin-dependent kinase 9 (CDK9) inhibitor with suppression of cancer stemness activity against non-small-cell lung cancer” (Eur J Med Chem, 2019).

The target in test [1] is CDK6/cyclin D3 (Homo sapiens) (UniProt P30281+Q00534). The experiment in a line: Inhibition of recombinant full-length human CDK6/cyclinD3 at 1 uM using histone H1 as substrate measured after 40 mins in presence of [gamma33P]ATP by scintillation counting method relative to control. It counts as protein-complex assay. An outline of the steps: (§1)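 Percent inhibition of kinase activity at a single compound concentration, measured by the outsourced Eurofins KinaseProfiler panel. Values are the mean of two independent experiments.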

Test [2] deals with MCF7. Briefly: Antiproliferative activity against human MCF7 cells assessed as inhibition of cell viability at 10 uM after 72 hrs by CCK-8 assay relative to control. It counts as functional. The settings on record: MCF7, 72 h. Put shortly:
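Single-concentration viability screen using CCK-8. Cells were seeded at 3000/well and treated for 72 h. A450 read after 1-4 h with reagent. Percent inhibition calculated against untreated control and blank wells as (Ac−As)/(Ac−Ab)×100%.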
For orientation: Tetrazolium assays rely on reduction of a dye to a coloured formazan, in cell work by metabolically active cells.

The subject of test [3] is Hep 3B2. The experiment in a line: Antiproliferative activity against human Hep3B cells assessed as inhibition of cell viability after 72 hrs by CCK-8 assay. It counts as functional, cell-based. Put shortly:
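Cells kept at 37 °C, 5% CO2 in DMEM or RPMI-1640 with 10% FBS and 1% penicillin/streptomycin, then seeded at 3000 cells/well (adherent) or 10,000 cells/well (suspension). Exposed to a range of concentrations for 72 h. CCK-8 added for 1-4 h before reading A450. […] Three independent experiments.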

In test [4] the test system is A549. The experiment in a line: Induction of apoptosis in human A549 cells assessed as late apoptotic cells at 0.25 uM after 48 hrs by AnnexinV-FITC/PI staining-based flow cytometric analysis (reference value: 7.66%). It counts as functional. (In flow cytometry, cells or beads pass a laser one at a time.)
In test [5] the test system is NCI-H1299. Briefly: Downregulation of cyclin T1 expression in human H1299 cells at 0.25 to 1 uM after 24 hrs by Western blot analysis. It counts as functional, cell-based. An outline of the steps:
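A549 and H1299 cells treated for 24 h with serial dilutions alongside a DMSO control. Protein extracts resolved and immunoblotted.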
A general note: A western blot detects proteins with antibodies after separation by electrophoresis.

Test [6] deals with A549. Briefly: Inhibition of tumorsphere formation in human A549 cells assessed as reduction in side population ratio by PI/Hoechst 33342 staining based flow cytometry. It counts as functional, cell-based.
The subject of test [7] is Tyrosine-protein kinase BTK (Homo sapiens), Q06187 [R28H]. The experiment in a line: Inhibition of full-length recombinant human BTK R28H mutant at 1 uM using LSNLYHQGKFLQTFCGSPLYRRR as substrate measured after 40 mins in presence of [gamma33P]ATP by scintillation counting method relative to control. Put shortly:
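Single-point inhibition at 1 µM was measured in the Eurofins KinaseProfiler panel. Values are the mean of two independent experiments.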

Test [8] addresses Misshapen-like kinase 1 (Homo sapiens) (UniProt Q8N4C8). The experiment in a line: Inhibition of recombinant human MINK (1 to 310 recombinant) at 1 uM using myelin basic protein as substrate measured after 40 mins in presence of [gamma33P]ATP by scintillation counting method relative to control.
Test [9] concerns the target Mitogen-activated protein kinase kinase kinase 9 (Homo sapiens) (UniProt P80192). Briefly: Inhibition of recombinant human MLK1 (134 to 414 residues) at 1 uM using casein as substrate measured after 40 mins in presence of [gamma33P]ATP by scintillation counting method relative to control.
In test [10] the target is Serine/threonine-protein kinase Chk1 (Homo sapiens) (UniProt O14757). Briefly: Inhibition of full length recombinant human CHK1 at 1 uM using KKKVSRSGLYRSPSMPENLNRPR as substrate measured after 40 mins in presence of [gamma33P]ATP by scintillation counting method relative to control.
Test [11] has as its target [Pyruvate dehydrogenase (acetyl-transferring)] kinase isozyme 4, mitochondrial (Homo sapiens) (UniProt Q16654). The experiment in a line: Inhibition of recombinant full-length human PDHK4 at 1 uM using KKKYHGHSMSDPGVSYRT as substrate measured after 40 mins in presence of [gamma33P]ATP by scintillation counting method relative to control.
Test [12] deals with Serine/threonine-protein kinase pim-3 (Homo sapiens) (UniProt Q86V86). The experiment in a line: Inhibition of recombinant human Pim-3 (2 to end residues) at 1 uM using RSRHSSYPAGT as substrate measured after 40 mins in presence of [gamma33P]ATP by scintillation counting method relative to control.
Test [13] relates to Proto-oncogene tyrosine-protein kinase receptor Ret (Homo sapiens), P07949 [V804L]. Briefly: Inhibition of human Ret V804L mutant (658 to end residues) at 1 uM using KKKVSRSGLYRSPSMPENLNRPR as substrate measured after 40 mins in presence of [gamma33P]ATP by scintillation counting method relative to control. An outline of the steps:
as §1

Test [14] has as its target Mitogen-activated protein kinase 12 (Homo sapiens) (UniProt P53778). The experiment in a line: Inhibition of recombinant full-length human SAPK3 at 1 uM using myelin basic protein as substrate measured after 40 mins in presence of [gamma33P]ATP by scintillation counting method relative to control.
In test [15] the test system is SNF-related serine/threonine-protein kinase (Homo sapiens), Q9NRH2 [UNDEFINED MUTATION]. The experiment in a line: Inhibition of human SNRK E97G/P116A mutant (1 to 505 residues) at 1 uM using KKLRRTLSFAEPG as substrate measured after 40 mins in presence of [gamma33P]ATP by scintillation counting method relative to control. Put shortly: as §1
Test [16] deals with Serine/threonine-protein kinase 33 (Homo sapiens) (UniProt Q9BYT3). The experiment in a line: Inhibition of recombinant full-length human STK33 at 1 uM using myelin basic protein as substrate measured after 40 mins in presence of [gamma33P]ATP by scintillation counting method relative to control.
Test [17] deals with Leukocyte tyrosine kinase receptor (Homo sapiens) (UniProt P29376). The experiment in a line: Inhibition of recombinant human LTK (450 to end residues) at 1 uM using GEEPLYWSFPAKKK as substrate measured after 40 mins in presence of [gamma33P]ATP by scintillation counting method relative to control.
Test [18] addresses Dual specificity mitogen-activated protein kinase kinase 1 (Homo sapiens) (UniProt Q02750). The experiment in a line: Inhibition of recombinant full-length human MEK1 at 1 uM using unactive MAPK2 as substrate measured after 40 mins in presence of [gamma33P]ATP by scintillation counting method relative to control.
For test [19], the target named is Serine/threonine-protein kinase VRK2 (Homo sapiens) (UniProt Q86Y07). Briefly: Inhibition of recombinant human VRK2 (1 to 336 residues) at 1 uM using casein as substrate measured after 40 mins in presence of [gamma33P]ATP by scintillation counting method relative to control.
Test [20] addresses Tyrosine-protein kinase Yes (Homo sapiens) (UniProt P07947). The experiment in a line: Inhibition of recombinant full-length human YES at 1 uM using poly(Glu, Tyr) 4:1 as substrate measured after 40 mins in presence of [gamma33P]ATP by scintillation counting method relative to control.
Test [21] is filed under the species Homo sapiens. Briefly: Inhibition of recombinant full-length human PI3K p110delta/p85alpha N253S mutant at 1 uM using phosphatidylinositol-4, 5-bisphosphate as substrate measured after 40 mins by fluorescence assay relative to control.
The target in test [22] is Phosphatidylinositol 4-phosphate 5-kinase type-1 gamma (Homo sapiens) (UniProt O60331). The experiment in a line: Inhibition of recombinant full-length human PIP5K1gamma at 1 uM using phosphatidylinositol 4-phosphate as substrate measured after 40 mins by HTRF assay relative to control.

Structures are written as SMILES. The source made the active and inactive calls. No cut-off for these calls is given here.

Chain of SNF-related serine/threonine-protein kinase (Homo sapiens), Q9NRH2 [UNDEFINED MUTATION] (Q9NRH2 whole entry, looked up, stated change not applied, the tested form may be a part): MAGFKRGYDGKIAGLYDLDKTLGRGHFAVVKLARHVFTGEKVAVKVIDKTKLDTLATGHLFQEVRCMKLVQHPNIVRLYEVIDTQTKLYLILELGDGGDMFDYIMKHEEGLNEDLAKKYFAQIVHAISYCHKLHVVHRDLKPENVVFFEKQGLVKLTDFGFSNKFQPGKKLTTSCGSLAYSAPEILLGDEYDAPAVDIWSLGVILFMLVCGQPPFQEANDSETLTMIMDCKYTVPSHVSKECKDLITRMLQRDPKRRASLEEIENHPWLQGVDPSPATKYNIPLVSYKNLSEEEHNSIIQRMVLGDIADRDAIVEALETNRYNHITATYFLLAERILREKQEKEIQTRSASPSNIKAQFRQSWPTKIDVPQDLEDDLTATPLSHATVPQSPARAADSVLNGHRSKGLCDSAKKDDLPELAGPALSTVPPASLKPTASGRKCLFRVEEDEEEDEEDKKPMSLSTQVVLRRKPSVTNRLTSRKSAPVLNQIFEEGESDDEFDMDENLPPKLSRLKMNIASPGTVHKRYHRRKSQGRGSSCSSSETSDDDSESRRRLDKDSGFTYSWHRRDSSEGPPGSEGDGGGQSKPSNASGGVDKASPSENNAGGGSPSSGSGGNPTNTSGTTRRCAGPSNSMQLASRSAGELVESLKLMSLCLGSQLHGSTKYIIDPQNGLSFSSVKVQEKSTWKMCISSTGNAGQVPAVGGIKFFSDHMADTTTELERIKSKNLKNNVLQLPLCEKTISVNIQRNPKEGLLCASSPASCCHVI
Chain of Serine/threonine-protein kinase VRK2 (Homo sapiens) (Q86Y07 whole entry, the tested form may be a part): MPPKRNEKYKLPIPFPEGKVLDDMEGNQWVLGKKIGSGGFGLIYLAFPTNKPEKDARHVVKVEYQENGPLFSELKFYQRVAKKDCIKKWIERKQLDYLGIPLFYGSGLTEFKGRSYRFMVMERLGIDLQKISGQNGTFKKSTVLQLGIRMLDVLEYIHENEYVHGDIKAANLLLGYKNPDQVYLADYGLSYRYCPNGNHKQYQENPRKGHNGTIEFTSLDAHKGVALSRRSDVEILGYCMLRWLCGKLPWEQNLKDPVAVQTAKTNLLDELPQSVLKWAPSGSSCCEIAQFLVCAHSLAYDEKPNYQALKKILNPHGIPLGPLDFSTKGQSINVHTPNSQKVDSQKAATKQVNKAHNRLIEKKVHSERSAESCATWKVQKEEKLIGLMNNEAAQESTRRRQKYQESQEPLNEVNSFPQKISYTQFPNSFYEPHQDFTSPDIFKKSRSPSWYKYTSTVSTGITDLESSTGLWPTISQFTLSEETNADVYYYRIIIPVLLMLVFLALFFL
Chain of Dual specificity mitogen-activated protein kinase kinase 1 (Homo sapiens) (Q02750 whole entry, the tested form may be a part): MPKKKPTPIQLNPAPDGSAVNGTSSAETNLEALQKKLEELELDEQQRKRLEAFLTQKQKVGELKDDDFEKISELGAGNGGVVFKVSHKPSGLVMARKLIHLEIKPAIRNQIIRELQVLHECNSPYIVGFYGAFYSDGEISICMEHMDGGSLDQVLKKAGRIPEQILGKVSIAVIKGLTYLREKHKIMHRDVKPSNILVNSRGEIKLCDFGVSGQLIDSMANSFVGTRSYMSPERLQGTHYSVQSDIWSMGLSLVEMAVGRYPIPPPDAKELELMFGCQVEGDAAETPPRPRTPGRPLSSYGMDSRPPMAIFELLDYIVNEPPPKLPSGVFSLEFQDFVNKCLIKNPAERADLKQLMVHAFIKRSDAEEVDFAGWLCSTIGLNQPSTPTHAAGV
Chain of Tyrosine-protein kinase BTK (Homo sapiens), Q06187 [R28H] (Q06187 whole entry R28H): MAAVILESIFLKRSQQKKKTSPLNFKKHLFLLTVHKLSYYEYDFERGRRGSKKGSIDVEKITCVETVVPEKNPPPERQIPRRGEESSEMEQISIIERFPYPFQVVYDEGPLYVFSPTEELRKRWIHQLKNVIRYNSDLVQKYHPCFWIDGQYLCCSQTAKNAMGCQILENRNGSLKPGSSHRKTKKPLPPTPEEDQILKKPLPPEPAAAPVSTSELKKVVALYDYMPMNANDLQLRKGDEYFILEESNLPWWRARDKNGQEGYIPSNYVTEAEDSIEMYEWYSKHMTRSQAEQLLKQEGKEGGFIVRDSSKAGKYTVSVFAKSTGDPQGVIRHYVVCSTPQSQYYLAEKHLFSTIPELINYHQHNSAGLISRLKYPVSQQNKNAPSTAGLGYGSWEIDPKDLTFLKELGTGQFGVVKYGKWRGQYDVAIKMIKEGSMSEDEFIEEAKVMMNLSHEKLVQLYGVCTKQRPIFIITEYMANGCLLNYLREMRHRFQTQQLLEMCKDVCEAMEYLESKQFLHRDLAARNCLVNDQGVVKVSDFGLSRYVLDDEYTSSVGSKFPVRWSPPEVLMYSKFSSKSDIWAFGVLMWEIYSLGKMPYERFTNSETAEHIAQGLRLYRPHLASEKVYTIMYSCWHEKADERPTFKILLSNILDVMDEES
Chain of Tyrosine-protein kinase Yes (Homo sapiens) (P07947 2-543 limits assumed): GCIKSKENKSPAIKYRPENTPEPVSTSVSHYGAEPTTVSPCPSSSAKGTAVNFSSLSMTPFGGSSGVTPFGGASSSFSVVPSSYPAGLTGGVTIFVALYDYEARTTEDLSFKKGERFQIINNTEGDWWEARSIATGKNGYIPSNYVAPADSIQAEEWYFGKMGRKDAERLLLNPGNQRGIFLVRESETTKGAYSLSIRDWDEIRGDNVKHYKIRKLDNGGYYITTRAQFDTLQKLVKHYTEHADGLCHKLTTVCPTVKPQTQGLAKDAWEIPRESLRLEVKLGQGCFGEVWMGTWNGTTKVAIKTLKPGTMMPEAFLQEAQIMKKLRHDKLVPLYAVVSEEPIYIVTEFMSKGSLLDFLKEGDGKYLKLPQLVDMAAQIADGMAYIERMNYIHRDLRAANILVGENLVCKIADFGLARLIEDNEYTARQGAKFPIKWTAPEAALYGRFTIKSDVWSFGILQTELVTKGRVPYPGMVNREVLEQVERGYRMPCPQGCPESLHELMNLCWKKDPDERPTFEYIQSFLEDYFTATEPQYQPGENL
Chain of Leukocyte tyrosine kinase receptor (Homo sapiens) (P29376 whole entry): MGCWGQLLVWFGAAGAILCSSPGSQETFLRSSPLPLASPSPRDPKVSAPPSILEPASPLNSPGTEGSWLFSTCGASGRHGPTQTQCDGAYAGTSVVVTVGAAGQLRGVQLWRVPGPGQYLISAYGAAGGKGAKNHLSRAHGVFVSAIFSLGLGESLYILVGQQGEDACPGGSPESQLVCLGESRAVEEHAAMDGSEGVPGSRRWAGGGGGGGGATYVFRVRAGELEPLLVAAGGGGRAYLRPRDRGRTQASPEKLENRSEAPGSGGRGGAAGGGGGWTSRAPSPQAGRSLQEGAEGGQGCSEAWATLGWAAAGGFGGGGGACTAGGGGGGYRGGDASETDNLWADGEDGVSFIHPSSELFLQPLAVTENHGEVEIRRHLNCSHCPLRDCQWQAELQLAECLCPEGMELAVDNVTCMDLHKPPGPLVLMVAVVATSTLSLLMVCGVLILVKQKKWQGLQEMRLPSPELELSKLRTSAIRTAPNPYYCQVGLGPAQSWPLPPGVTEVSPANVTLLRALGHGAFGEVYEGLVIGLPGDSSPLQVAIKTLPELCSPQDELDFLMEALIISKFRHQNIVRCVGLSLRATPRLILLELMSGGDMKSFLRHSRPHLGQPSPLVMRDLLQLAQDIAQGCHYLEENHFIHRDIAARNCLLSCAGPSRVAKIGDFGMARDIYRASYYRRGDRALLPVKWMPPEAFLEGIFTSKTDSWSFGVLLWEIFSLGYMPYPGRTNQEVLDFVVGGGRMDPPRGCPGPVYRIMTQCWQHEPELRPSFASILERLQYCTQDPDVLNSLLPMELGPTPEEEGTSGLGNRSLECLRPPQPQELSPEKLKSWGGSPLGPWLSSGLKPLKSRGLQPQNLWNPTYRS
Chain of Serine/threonine-protein kinase Chk1 (Homo sapiens) (O14757 whole entry): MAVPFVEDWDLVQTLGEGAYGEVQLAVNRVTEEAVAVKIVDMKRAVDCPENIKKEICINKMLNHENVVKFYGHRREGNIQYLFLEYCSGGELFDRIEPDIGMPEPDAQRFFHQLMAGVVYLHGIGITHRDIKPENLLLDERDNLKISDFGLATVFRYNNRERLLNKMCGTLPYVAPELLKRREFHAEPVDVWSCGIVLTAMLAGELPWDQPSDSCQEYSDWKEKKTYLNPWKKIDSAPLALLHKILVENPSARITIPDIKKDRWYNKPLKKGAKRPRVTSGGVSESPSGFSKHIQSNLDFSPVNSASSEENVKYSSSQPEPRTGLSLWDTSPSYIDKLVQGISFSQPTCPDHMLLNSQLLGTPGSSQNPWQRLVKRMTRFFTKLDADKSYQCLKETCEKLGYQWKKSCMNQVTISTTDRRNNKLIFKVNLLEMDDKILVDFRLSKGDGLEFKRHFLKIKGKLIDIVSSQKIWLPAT
Chain of [Pyruvate dehydrogenase (acetyl-transferring)] kinase isozyme 4, mitochondrial (Homo sapiens) (Q16654 whole entry, looked up): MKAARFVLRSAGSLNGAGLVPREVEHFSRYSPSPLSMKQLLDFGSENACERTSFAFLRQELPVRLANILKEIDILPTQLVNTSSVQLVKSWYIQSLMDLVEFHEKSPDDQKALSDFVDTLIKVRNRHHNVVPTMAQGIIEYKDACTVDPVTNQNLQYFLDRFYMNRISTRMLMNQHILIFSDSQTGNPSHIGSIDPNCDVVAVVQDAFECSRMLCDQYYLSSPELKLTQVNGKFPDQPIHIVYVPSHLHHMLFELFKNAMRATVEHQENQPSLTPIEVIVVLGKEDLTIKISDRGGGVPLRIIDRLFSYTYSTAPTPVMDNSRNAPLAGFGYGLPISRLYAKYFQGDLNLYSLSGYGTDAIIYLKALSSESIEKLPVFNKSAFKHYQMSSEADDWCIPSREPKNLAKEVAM

Usually inhibition stands for the change of the read-out against control, counted positive when it falls. For orientation: IC50 means the point on the concentration scale where inhibition reaches its midpoint. With `CN(C)C(=O)c1cc2cnc(Nc3ccc(NC(=O)CCCCCCCN=C=S)cc3)nc2n1C1CCCC1`, the inhibition was 79% in test [1]; “Dose-dependent effect” in test [6]; 1% in [7]; 39% in [8]; 34% in [9]; -9% in [10]. The inhibition is -3% in test [11]; -8% in test [12]; 46% in test [13]; 4% in [14]; 7% in test [15]; 27% in test [16]. The inhibition in test [17] came to 33%; in test [18], 22%; in [19] it was 0%; in test [20], 61%; in [21] it was 2%; in test [22], 0%. In addition, the inhibition at 10 µM in test [2] was 98%. Moreover, the IC50 in test [3] worked out at 5.61 µM. Moreover, in [4], the Activity came out at 14.5%. In test [5], the outcome was Active.
